Data taken from ChEMBL document CHEMBL1914331, “N-O chemistry for antibiotics: discovery of N-alkyl-N-(pyridin-2-yl)hydroxylamine scaffolds as selective antibacterial agents using nitroso Diels-Alder and ene chemistry” (J Med Chem, 2011).
Values after ≈ are worked out from the molar mass of the structure shown.

Experiments:
[1] = tested on: Sporobolomyces salmonicolor; assay: Antimicrobial activity against Sporidiobolus salmonicolor 549 at 10 ug/ml after 24 hrs by Kirby-Bauer agar diffusion assay; assay type: functional; settings: Sporobolomyces salmonicolor, 549, 24 h; read-out: DIZ
Method in brief: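 Control for the yeast: amphotericin B, 10 µg/mL in 10:1 DMSO:MeOH, 50 µL per 9 mm well in inoculated MHII agar (~5×10³ CFU/mL). Incubated at 37 °C for 24 h; growth-inhibition zone diameter measured in mm.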

Staphylococcus aureus [2] = assay: microbe, parasite or virus in culture; settings: 134/94, 24 h, read-out: DIZ
Staphylococcus aureus [3] = assay: Antimicrobial activity against Staphylococcus aureus SG511 at 5 ug/ml after 24 hrs by Kirby-Bauer agar diffusion assay; settings: SG511, 24 h, read-out: DIZ
Escherichia coli [4] = assay: Antimicrobial activity against Escherichia coli DC2 at 5 ug/ml after 24 hrs by Kirby-Bauer agar diffusion assay; settings: DC2, 24 h, read-out: DIZ
Micrococcus luteus = assay: Antimicrobial activity against Micrococcus luteus ATCC 10240 at 5 ug/ml after 24 hrs by Kirby-Bauer agar diffusion assay; assay type: functional; settings: ATCC 10240, 24 h, read-out: DIZ
Method in brief: (§1)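 Ciprofloxacin control, 5 µg/mL in water, 50 µL per 9 mm well in MHII agar seeded with ~5×10³ CFU/mL (saline suspension standardized to 0.5 McFarland from an overnight LB culture). Incubated at 37 °C for 24 h; inhibition zone diameter read in mm.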

Enterococcus faecalis [5] = assay: microbe, parasite or virus in culture; settings: Enterococcus faecalis, 1528, 24 h, read-out: DIZ
Enterococcus faecalis [6] = assay: microbe, parasite or virus in culture; settings: ATCC 49532, 24 h, read-out: DIZ
Staphylococcus aureus [7] = assay: Antimicrobial activity against Staphylococcus aureus SG511 assessed after 18 hrs by broth microdilution method; assay type: functional; settings: SG511, 18 h
Method in brief: (§2)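 CLSI broth microdilution in cation-adjusted MHII broth. 20 mM DMSO stocks were diluted to 512 µM, then serially 2-fold, giving final 128–0.0625 µM with 5×10⁵ CFU/mL inoculum. Incubated 18 h at 37 °C. MIC90 was the lowest concentration giving 90% inhibition by visual turbidity versus DMSO wells. Run in triplicate.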

Enterococcus faecalis [8] = assay: Antimicrobial activity against Enterococcus faecalis ATCC 49532 assessed after 18 hrs by broth microdilution method; assay type: functional; settings: ATCC 49532, 18 h; method in brief: as §2
Pseudomonas aeruginosa [9] = assay: microbe, parasite or virus in culture; settings: 799/61, 24 h, read-out: DIZ
Mycolicibacterium vaccae = assay: Antimicrobial activity against Mycobacterium vaccae IMET 10670 at 5 ug/ml after 24 hrs by Kirby-Bauer agar diffusion assay; assay type: functional; settings: IMET 10670, 24 h, read-out: DIZ; method in brief: as §1
Escherichia coli [10] = assay: Antimicrobial activity against Escherichia coli DC0 at 5 ug/ml after 24 hrs by Kirby-Bauer agar diffusion assay; settings: DC0, 24 h, read-out: DIZ
Bacillus subtilis = assay: microbe, parasite or virus in culture; settings: ATCC 6633, 24 h, read-out: DIZ
Pseudomonas aeruginosa [11] = assay: microbe, parasite or virus in culture; settings: 799/WT, 24 h, read-out: DIZ

| SMILES | zone of inhibition at 10 µg/mL [1] [mm] | zone of inhibition at 5 µg/mL (Staphylococcus aureus [2]) [mm] | zone of inhibition at 5 µg/mL (Staphylococcus aureus [3]) [mm] | zone of inhibition at 5 µg/mL (Escherichia coli [4]) [mm] | zone of inhibition at 5 µg/mL (Micrococcus luteus) [mm] | zone of inhibition at 5 µg/mL (Enterococcus faecalis [5]) [mm] | zone of inhibition at 5 µg/mL (Enterococcus faecalis [6]) [mm] | MIC90 (Staphylococcus aureus [7]) [µM] | MIC90 (Enterococcus faecalis [8]) [µM] | zone of inhibition at 5 µg/mL (Pseudomonas aeruginosa [9]) [mm] | zone of inhibition at 5 µg/mL (Mycolicibacterium vaccae) [mm] | zone of inhibition at 5 µg/mL (Escherichia coli [10]) [mm] | zone of inhibition at 5 µg/mL (Bacillus subtilis) [mm] | zone of inhibition at 5 µg/mL (Pseudomonas aeruginosa [11]) [mm] |
| --- | --- | --- | --- | --- | --- | --- | --- | --- | --- | --- | --- | --- | --- | --- |
| C[C@@H]1[C@H](O)[C@@H](C)/C=C/C=C/C=C/C=C/C=C/C=C/C=C/[C@H](O[C@@H]2O[C@H](C)[C@@H](O)[C@H](N)[C@@H]2O)C[C@@H]2O[C@](O)(C[C@@H](O)C[C@@H](O)[C@H](O)CC[C@@H](O)C[C@@H](O)CC(=O)O[C@H]1C)C[C@H](O)[C@H]2C(=O)O [AMPHOTERICIN B] | 16 | – | – | – | – | – | – | – | – | – | – | – | – | – |
| O=C(O)c1cn(C2CC2)c2cc(N3CCNCC3)c(F)cc2c1=O [CIPROFLOXACIN] | – | 11 | ≥ 21 | ≥ 21 | ≤ 10 | 16 | 16 | 0.5 (≈ 0.166 µg/mL) | 2 (≈ 0.663 µg/mL) | ≥ 21 | ≥ 21 | ≥ 21 | ≥ 21 | ≥ 21 |
